The values below come from ChEMBL document CHEMBL5321292, “Targeting Cytotoxic Agents through EGFR-Mediated Covalent Binding and Release” (J Med Chem, 2023).

Series [1] in a line: Stability of compound assessed as formation of 5-fluorouracil by measuring half life.
Series [2] concerns the target Epidermal growth factor receptor (Mus musculus, UniProt Q01279). In words: Inhibition of C-terminal his6-tagged mouse EGFR by TR-FRET assay.
In series [3] the target is T1, Epidermal growth factor receptor (Homo sapiens, UniProt P00533). Nature of the series: Inhibition of EGFR in human A-431 cells incubated for 2.5 hrs by HTRF analysis. Format: cell-based. Put shortly: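 A431 cells plated at 20 000/well and allowed to adhere for 24 h. Treated 2.5 h in duplicate (0.1% DMSO), then stimulated with 100 ng/mL EGF for 30 min. Lysed 30 min at room temperature. HTRF measured pEGFR (Tyr1068) and total EGFR at 665/620 nm. Values taken as pEGFR/total EGFR ratio, expressed as % of 0 μM control.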
In general terms: TR-FRET usually uses a lanthanide donor and a delayed reading to cut background.

Series [4] concerns the target T1, Epidermal growth factor receptor. In words: Inhibition of EGFR phosphorylation in human A-431 cells at 10 uM incubated for 4 hr by Western blot analysis. Type of series: cell-based. Put shortly:
(§1)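 A431 cells treated for 4 h and lysed in Phosphosafe buffer with protease inhibitors. Western blot probed with anti-EGFR and anti-pEGFR primary antibodies (1:1000 in 5% BSA) plus a loading control, then HRP-conjugated secondary antibodies. Bands detected by ECL.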

The target is the same in series [5]. In words: Inhibition of EGFR phosphorylation in human A-431 cells at 1 uM incubated for 4 hr by Western blot analysis. Type of series: cell-based. The method, boiled down: as §1
In series [6] the test system is A-431. In words: Antiproliferative activity against human A-431 cells assessed as cell growth inhibition measured after 72 hrs by SRB assay. Format: functional, cell-based. To be noted: A-431, read-out: pGI50 (converted). (The SRB assay estimates cell density from bound dye.)
Series [7] concerns the target T1, Epidermal growth factor receptor. Nature of the series: Inhibition of EGFR phosphorylation in human A-431 cells incubated for 4 hr.
The subject of series [8] is A-431. Nature of the series: Antiproliferative activity against human A-431 cells assessed as cell growth inhibition measured after 72 hrs in presence of 5-fluorouracil by SRB assay. Particulars: A-431, 72 h. Format: functional, cell-based. Put shortly:
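A431 cells (ECACC) seeded day 0 at exponential-growth density in DMEM + 10% FBS. Compound diluted in medium and added day 1, final DMSO 0.1%. Incubated 72 h at 37 °C, 5% CO2. Fixed with 50% TCA at 4 °C for 1 h, stained with 0.4% SRB for 30 min, washed with 1% AcOH, solubilised in 10 mM Tris pH 10.5. Absorbance read at 570 nm.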

pIC50: −log10 of the molar value. Calls of active or inactive are those of the source. The calls are words filed in the database; no cut-off is given here.

T1 sequence (P00533 whole entry): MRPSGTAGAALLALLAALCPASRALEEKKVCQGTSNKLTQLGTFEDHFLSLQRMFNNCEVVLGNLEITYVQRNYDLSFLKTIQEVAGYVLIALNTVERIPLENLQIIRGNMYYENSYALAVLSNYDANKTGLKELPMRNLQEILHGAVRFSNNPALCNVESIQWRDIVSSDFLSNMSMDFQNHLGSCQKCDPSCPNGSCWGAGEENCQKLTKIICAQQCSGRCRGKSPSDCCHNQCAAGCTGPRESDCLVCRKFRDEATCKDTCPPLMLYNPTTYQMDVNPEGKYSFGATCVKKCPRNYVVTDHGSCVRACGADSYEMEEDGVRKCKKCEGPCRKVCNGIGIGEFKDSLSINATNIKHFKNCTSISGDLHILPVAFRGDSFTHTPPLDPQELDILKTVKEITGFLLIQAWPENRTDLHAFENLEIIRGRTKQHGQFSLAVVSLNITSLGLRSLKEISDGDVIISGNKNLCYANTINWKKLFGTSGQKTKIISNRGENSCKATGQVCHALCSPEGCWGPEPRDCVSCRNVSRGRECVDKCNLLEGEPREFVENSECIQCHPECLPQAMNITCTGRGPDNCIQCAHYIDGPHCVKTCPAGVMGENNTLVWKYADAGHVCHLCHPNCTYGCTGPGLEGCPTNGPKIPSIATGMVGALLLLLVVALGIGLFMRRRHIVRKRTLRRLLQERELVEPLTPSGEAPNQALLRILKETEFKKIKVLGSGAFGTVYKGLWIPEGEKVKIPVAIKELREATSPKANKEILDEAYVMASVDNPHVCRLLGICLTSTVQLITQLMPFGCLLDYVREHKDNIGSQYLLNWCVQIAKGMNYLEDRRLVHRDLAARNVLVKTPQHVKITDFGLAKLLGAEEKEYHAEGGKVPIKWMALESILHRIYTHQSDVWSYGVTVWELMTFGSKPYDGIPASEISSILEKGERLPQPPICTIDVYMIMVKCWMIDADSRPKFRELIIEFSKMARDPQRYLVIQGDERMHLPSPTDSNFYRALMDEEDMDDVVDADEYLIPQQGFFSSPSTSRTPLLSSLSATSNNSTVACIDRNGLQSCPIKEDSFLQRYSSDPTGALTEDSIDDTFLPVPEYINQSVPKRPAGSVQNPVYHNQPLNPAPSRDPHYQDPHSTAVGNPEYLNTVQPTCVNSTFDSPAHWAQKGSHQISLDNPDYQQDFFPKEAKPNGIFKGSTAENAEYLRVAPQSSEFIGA
Sequence of Epidermal growth factor receptor (Mus musculus, UniProt Q01279) (Q01279 whole entry): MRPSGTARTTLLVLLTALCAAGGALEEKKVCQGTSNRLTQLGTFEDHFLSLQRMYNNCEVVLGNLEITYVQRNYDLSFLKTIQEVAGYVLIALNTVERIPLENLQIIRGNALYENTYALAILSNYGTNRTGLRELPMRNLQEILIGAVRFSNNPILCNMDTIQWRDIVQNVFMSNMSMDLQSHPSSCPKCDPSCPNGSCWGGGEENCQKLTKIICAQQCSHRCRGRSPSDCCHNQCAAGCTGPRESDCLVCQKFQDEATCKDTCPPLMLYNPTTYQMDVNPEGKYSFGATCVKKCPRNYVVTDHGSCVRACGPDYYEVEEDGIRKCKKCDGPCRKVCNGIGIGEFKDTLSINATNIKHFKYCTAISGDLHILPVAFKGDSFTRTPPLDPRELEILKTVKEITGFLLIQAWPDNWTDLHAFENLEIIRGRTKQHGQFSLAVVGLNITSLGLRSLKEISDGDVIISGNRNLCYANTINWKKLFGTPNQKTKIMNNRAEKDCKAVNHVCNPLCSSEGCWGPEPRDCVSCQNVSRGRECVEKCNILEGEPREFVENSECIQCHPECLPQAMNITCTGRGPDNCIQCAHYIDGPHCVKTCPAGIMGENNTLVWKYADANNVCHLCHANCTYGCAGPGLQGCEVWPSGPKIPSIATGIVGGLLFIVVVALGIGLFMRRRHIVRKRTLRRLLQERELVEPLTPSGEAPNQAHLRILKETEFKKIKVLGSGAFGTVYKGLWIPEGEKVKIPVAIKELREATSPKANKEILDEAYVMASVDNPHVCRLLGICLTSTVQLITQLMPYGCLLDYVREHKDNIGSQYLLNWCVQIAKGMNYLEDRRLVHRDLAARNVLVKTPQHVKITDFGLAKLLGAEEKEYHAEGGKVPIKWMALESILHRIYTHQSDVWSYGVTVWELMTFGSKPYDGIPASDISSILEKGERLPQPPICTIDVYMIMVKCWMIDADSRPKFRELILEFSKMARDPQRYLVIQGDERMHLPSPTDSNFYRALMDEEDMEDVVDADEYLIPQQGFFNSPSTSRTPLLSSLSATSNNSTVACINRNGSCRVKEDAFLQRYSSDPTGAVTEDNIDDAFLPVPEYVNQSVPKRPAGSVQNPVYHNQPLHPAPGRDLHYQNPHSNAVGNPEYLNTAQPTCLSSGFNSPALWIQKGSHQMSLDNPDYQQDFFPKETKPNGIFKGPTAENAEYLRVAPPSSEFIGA

For the compound `O=C(/C=C/n1cc(F)c(=O)[nH]c1=O)Cc1ccccc1`, in series [1], the t1/2 was ~ 36 hr.

Consider `COc1cc2ncnc(Nc3ccc(F)c(Cl)c3)c2cc1OC(=O)/C=C/n1cc(F)c(=O)[nH]c1=O`, for which the results for the pIC50 in series [2], in series [3] and in series [7] were 6.80, 7.80 and 7.80, respectively. Besides, in series [4], the inhibition result is “Active”. In series [5], the inhibition entry was “inactive”. The GI50 in the series on A-431 [6] is 5010 nM.

On to `O=C(/C=C/n1cc(F)c(=O)[nH]c1=O)Oc1ccc([N+](=O)[O-])cc1`, for which the t1/2 in series [1] was found to be 0.1 h.

Regarding `COCCOCCOc1ccc(NC(=O)/C=C/n2cc(F)c(=O)[nH]c2=O)cc1`, in series [1], the t1/2 is 10 h.

On to `N#Cc1ccc(OC(=O)/C=C/n2cc(F)c(=O)[nH]c2=O)cc1`, for which the t1/2 in series [1] came to 2.5 h.

Take `COc1ccc(OC(=O)/C=C/n2cc(F)c(=O)[nH]c2=O)cc1`: the t1/2 in series [1] came out at 36 h.

As for `O=C(/C=C/n1cc(F)c(=O)[nH]c1=O)Oc1ccc(Cl)cc1`, the t1/2 in series [1] turned out to be 2.9 h.

With `COc1cc2ncnc(Nc3ccc(F)c(Cl)c3)c2cc1NC(=O)/C=C/n1cc(F)c(=O)[nH]c1=O`, the pIC50 (usually the IC50 on a negative log10 scale, so that one unit is a factor of ten) was 7.30 in series [2], 5.60 in series [3] and 5.60 in series [7].

With `O=C(/C=C/n1cc(F)c(=O)[nH]c1=O)Oc1ccc(F)cc1`, the t1/2 in series [1] was 3 h.

For the compound `COc1cc2ncnc(Nc3ccc(F)c(Cl)c3)c2cc1OC(=O)/C=C/CN1CCCCC1`, in series [5], the inhibition result is “Active”. For the same compound, in the series with A-431 [8], the pIC50 was 6.20.
